Assay results: ChEMBL document CHEMBL1123757, “Selective thromboxane synthetase inhibitors and antihypertensive agents. New derivatives of 4-hydrazino-5H-pyridazino[4,5-b]indole, 4-hydrazinopyridazino[4,5-a]indole, and related compounds” (J Med Chem, 1987)

What was measured:
Cavia porcellus [1] = experiment: Effect on thromboxane synthetase activity (ex vivo) at 100 mg/kg expressed as percent increase in PGE-2; format: functional
How it was run: (§1)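 Fasted male or female guinea pigs (250–300 g, five per group) dosed orally in normal saline or saline with 0.2% (carboxymethyl)cellulose/1.0% Tween 80; controls given vehicle. Under ether, cardiac blood collected into 3.8% citrate. PRP adjusted to […] and aggregation induced by ADP (second wave) or AA, read by absorbance aggregometry. PGE2 and TXB2 measured by RIA.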

Cavia porcellus [2] = experiment: Ex vivo inhibition of platelet aggregation induced by ADP-II at 100 mg/kg; format: functional; how it was run: as §1
[3] = Effect on PGI-2 release from rat aortic tissue at a final concentration of 10e -4 for an incubation time of 25 minutes; format: functional
How it was run: (§2)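 Female Wistar rats (200–220 g) received heparin 200 IU/kg ip and were killed 10 min later. Aortic pieces of about 25 mm² were washed in ice-cold oxygenated Krebs–Henseleit buffer, then incubated in 1 mL buffer at 37 °C. Compound at 10^-4 M final was added 10 min before tissue transfer. PGI2 release was read as antiaggregatory activity of the incubate on ADP (2×10^-6 M)-induced human PRP aggregation and by 6-keto-PGF1α RIA. n = 4.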

Rattus norvegicus [4] = experiment: Antihypertensive activity in spontaneously hypertensive rats (SHR) measured by percentage fall in cardiac rhythm (CR) at 25 mg/kg administered intraperitoneally at 1 h; format: functional, Heart; details: route intraperitoneal
How it was run: (§3)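 Unanesthetized Okamoto-strain SHR, male and female, 8 weeks old, 300–350 g, systolic pressure ≥190 mmHg, heart rate 400–650 beats/min; five animals per dose. Given ip at 2.5 mL/kg, dissolved or suspended in normal saline or saline with 0.2% (carboxymethyl)cellulose and 1.0% Tween 80. Tail AP and CR recorded by mechanical transduction at set times; reported as percentage fall from control.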

Rattus norvegicus [5] = experiment: Antihypertensive activity in spontaneously hypertensive rats (SHR) measured by percentage fall in arterial pressure (AP) at 25 mg/kg administered perorally at 3 h; format: functional, Artery; details: route oral
How it was run: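 Oral dosing at 2.5 mL/kg to unanesthetized male and female Okamoto-strain SHR (8 weeks old, 300–350 g, systolic pressure ≥190 mmHg, heart rate 400–650 beats/min), five per dose. Vehicle was normal saline or saline with 0.2% (carboxymethyl)cellulose and 1.0% Tween 80. AP measured on the tail by mechanical transduction at set times; expressed as percentage fall from control.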

Rattus norvegicus [6] = experiment: Antihypertensive activity in spontaneously hypertensive rats (SHR) measured by percentage fall in cardiac rhythm (CR) at 5 mg/kg administered intraperitoneally at 3 h; format: functional, Heart; details: route intraperitoneal
How it was run: (§4)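 Conscious SHR (Okamoto strain), 8 weeks old, male and female, 300–350 g, systolic BP ≥190 mmHg, CR 400–650 beats/min. Given ip or po at 2.5 mL/kg in normal saline or saline with 0.2% (carboxymethyl)cellulose and 1.0% Tween 80. Tail AP and CR recorded by mechanical transduction at 1, 3, 5 and 24 h, five animals per dose. Effect expressed as % fall versus control.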

Homo sapiens [7] = organism: Homo sapiens; experiment: In vitro inhibition of platelet aggregation induced by ADP-II (PRP incubated for 5 minutes at 37 degree C) at 10e-5 M; format: functional
How it was run: (§5)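 Human venous blood anticoagulated with 3.8% sodium citrate (1:9). PRP from centrifugation at 800 rpm for 10 min at room temperature. Count adjusted with PPP to […]. Compound in saline with 10% ethylene glycol is added to PRP and incubated at 37 °C before the agonist. Agonists: ADP 2×10^-5 M, AA 0.6 mM, PGH2 2.8 μM, adrenaline 0.6 μM. Born absorbance aggregometry; n = 5.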

Rattus norvegicus [8] = experiment: Antihypertensive activity in spontaneously hypertensive rats (SHR) measured by percentage fall in arterial pressure (AP) at 5 mg/kg administered intraperitoneally at 3 h; format: functional, Artery; details: route intraperitoneal; how it was run: as §3
Rattus norvegicus [9] = experiment: Percent fall in systolic blood pressure, directly measured on carotid (iv on the jugular vein) of spontaneously hypertensive rats at 1 mg/kg after 180 minutes; format: functional, Artery
How it was run: (§6)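 Anesthetized (sodium pentobarbital, 70 mg/kg) male and female Okamoto SHR, 8 weeks old, 300–350 g. Given iv into the jugular vein in normal saline. Arterial pressure and cardiac rhythm are recorded directly from the carotid by polygraph at set times after dosing. Each is expressed as percent change from the pre-dose control value.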

Rattus norvegicus [10] = experiment: Percent fall in systolic blood pressure, directly measured on carotid (iv on the jugular vein) of spontaneously hypertensive rats at 1 mg/kg after 60 minutes; format: functional, Artery; how it was run: as §6
Rattus norvegicus [11] = experiment: Percent increase in cardiac rhythm, directly measured on carotid (iv on the jugular vein) of spontaneously hypertensive rats at 1 mg/kg after 30 minutes; format: functional, Heart; how it was run: as §6
Rattus norvegicus [12] = experiment: Percent increase in cardiac rhythm, directly measured on carotid (iv on the jugular vein) of spontaneously hypertensive rats at 1 mg/kg after 15 minutes; format: functional, Heart; how it was run: as §6
Homo sapiens [13] = organism: Homo sapiens; experiment: In vitro inhibition of platelet aggregation induced by AA (PRP incubated for 60 minutes at 37 degree C) at 10e-5 M; format: functional; details: 1 h; how it was run: as §5
[14] = Effect on thromboxane synthetase activity on in vitro platelet aggregation induced by AA at 10e -5 M expressed as percent increase in PGE-2; format: functional, Homo sapiens
How it was run: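 Human citrated PRP adjusted to 200 000 […], compound at 10^-5 M final in saline/10% ethylene glycol, incubated at 37 °C. Aggregation induced with arachidonic acid 0.6 mM and read by Born absorbance aggregometry. PGE2 and TXB2 in the aggregated samples measured by radioimmunoassay. n = 5.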

Rattus norvegicus [15] = experiment: Antihypertensive activity in spontaneously hypertensive rats (SHR) measured by percentage fall in arterial pressure (AP) at 25 mg/kg administered intraperitoneally at 3 h; format: functional, Artery; details: route intraperitoneal; how it was run: as §3
Homo sapiens [16] = organism: Homo sapiens; experiment: In vitro inhibition of platelet aggregation induced by DD (PRP incubated for 5 minutes at 37 degree C) at 10e-5 M; format: functional; how it was run: as §5
[17] = Acute toxicity in mice was expressed as lethal dose; format: organism-based; details: mouse, in vivo
How it was run: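 Swiss male mice, 20 ± 2 g, dosed ip at four or more dose levels. LD50 calculated 7 days after drug administration by probit analysis (Miller and Tainter).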

[18] = Effect on PGI-2 release from rat aortic tissue at a final concentration of 10e -4 for an incubation time of 30 minutes; format: functional; how it was run: as §2
Homo sapiens [19] = organism: Homo sapiens; experiment: In vitro inhibition of platelet aggregation induced by PGH-2 (PRP incubated for 60 minutes at 37 degree C) at 10e-5 M; format: functional; details: 1 h; how it was run: as §5
Rattus norvegicus [20] = experiment: Antihypertensive activity in spontaneously hypertensive rats (SHR) measured by percentage fall in cardiac rhythm (CR) at 25 mg/kg administered perorally at 5 h; format: functional, Heart; details: route oral; how it was run: as §4
Rattus norvegicus [21] = experiment: Antihypertensive activity in spontaneously hypertensive rats (SHR) measured by percentage fall in cardiac rhythm (CR) at 25 mg/kg administered perorally at 3 h; format: functional, Heart; details: route oral; how it was run: as §4
Homo sapiens [22] = organism: Homo sapiens; experiment: In vitro inhibition of platelet aggregation induced by ADP-II (PRP incubated for 60 minutes at 37 degree C) at 10e-5 M; format: functional; details: 1 h; how it was run: as §5
Rattus norvegicus [23] = experiment: Antihypertensive activity in spontaneously hypertensive rats (SHR) measured by percentage fall in arterial pressure (AP) at 5 mg/kg administered intraperitoneally at 1 h; format: functional, Artery; details: route intraperitoneal; how it was run: as §3
Rattus norvegicus [24] = experiment: Antihypertensive activity in spontaneously hypertensive rats (SHR) measured by percentage fall in cardiac rhythm (CR) at 25 mg/kg administered intraperitoneally at 3 h; format: functional, Heart; details: route intraperitoneal; how it was run: as §3

## COc1ccc2[nH]c3c(NN)nncc3c2c1.Cl
Cavia porcellus [1]
  Increase: 35%
Cavia porcellus [2]
  inhibition in vivo at 100 mg/kg: 100%
[3]
  Inhibition: 45%
Rattus norvegicus [4]
  Decrease in CR: 22%
Rattus norvegicus [5]
  Decrease in AP: 40%
Rattus norvegicus [6]
  Decrease in CR: -8%
Homo sapiens [7]
  inhibition at 10 µM: 100%
Rattus norvegicus [8]
  Decrease in AP: 35%
Rattus norvegicus [9]
  Decrease in blood pressure: 36%
Rattus norvegicus [10]
  Decrease in blood pressure: 60%
Rattus norvegicus [11]
  Increase: 12%
Rattus norvegicus [12]
  Increase: 11%
Homo sapiens [13]
  inhibition at 10 µM: 100%
[14]
  Increase: 47%
Rattus norvegicus [15]
  Decrease in AP: 57%
Homo sapiens [16]
  inhibition at 10 µM: 100%
[17]
  LD50: 225 mg/kg
[18]
  Inhibition: 35%
Homo sapiens [19]
  inhibition at 10 µM: 100%
Rattus norvegicus [20]
  Decrease in CR: -14%
Rattus norvegicus [21]
  Decrease in CR: -14%
Homo sapiens [22]
  inhibition at 10 µM: 100%
Rattus norvegicus [23]
  Decrease in AP: 50%
Rattus norvegicus [24]
  Decrease in CR: 19%
